Experimental findings from ChEMBL document CHEMBL3399991, “Design, synthesis and biological evaluation of a highly-potent and cancer cell selective folate-taxoid conjugate” (Bioorg Med Chem, 2015) are described below.

Usually IC50 stands for the concentration that gives 50% inhibition.

The test system of assay [1] is MX1. Kind of assay: Selectivity index, ratio of IC50 for folate receptor deficient human WI38 cells to IC50 for folate receptor over-expressing human MX1 cells.
In assay [2] the test system is L1210. Description: Cytotoxicity against folate receptor over-expressing mouse L1210 cells after 72 hrs by MTT assay. The format is functional, cell-based. To be noted: L1210, 72 h. In short, it runs like this: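 L1210FR cells grown in suspension in supplemented RPMI-1640. Resuspended directly in test solutions, 0.5–5,000 nM final, at 0.5–0.8 × 10^4 cells/well, DMSO ≤1%. Incubated 72 h. MTT 0.5 mg/mL for 3 h at 37 °C, formazan dissolved in 0.1 N HCl/isopropanol with 10% Triton X-100, absorbance at 570 nm. IC50 from four-parameter logistic fit, with standard errors.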
(In general: Tetrazolium assays rely on reduction of a dye to a coloured formazan, in cell work by metabolically active cells.)

The nature of assay [3]: Cytotoxicity against folate receptor over-expressing mouse ID8 cells after 72 hrs by MTT assay. The format is functional, cell-based. To be noted: ID8, 72 h. In short, it runs like this: (§1)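 Adherent monolayers in RPMI-1640 with 5% heat-inactivated FBS, 5% NuSerum and PenStrep, 37 °C, 5% CO2. Seeded 0.5–1.5 × 10^4 cells/well and left to attach overnight, then medium replaced. Compound diluted from DMSO stock to 0.5–5,000 nM final, DMSO ≤1%, 72 h. MTT 0.5 mg/mL for 3 h at 37 °C, formazan dissolved in acidic isopropanol/Triton, A570. IC50 from four-parameter logistic fit.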

The subject of assay [4] is MX1. Kind of assay: Cytotoxicity against folate receptor over-expressing human MX1 cells incubated for 24 hrs followed by 6 equiv GSH-OEt addition and further incubated for another 48 by MTT assay. The assay is classed as functional, cell-based. To be noted: MX1, 24 h. In short, it runs like this: (§2)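 After 24 h treatment with the conjugate, glutathione ethyl ester (GSH-OEt, 6 equiv.) was added, followed by a further 48 h, 72 h total. Cells-permeable thiol ester. Compound 0.5–5,000 nM in RPMI-1640 medium. MTT read-out at 570 nm. IC50 from four-parameter logistic fit.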

Assay [5] is described as follows: Cytotoxicity against folate receptor deficient human WI38 cells after 72 hrs by MTT assay. The format is functional, cell-based. As to conditions: WI-38, 72 h. In short, it runs like this: as §1
For assay [6], the system named is L1210. Kind of assay: Cytotoxicity against folate receptor over-expressing mouse L1210 cells incubated for 24 hrs followed by 6 equiv GSH-OEt addition and further incubated for another 48 by MTT assay. The format is functional, cell-based. To be noted: L1210, 24 h. In short, it runs like this:
as §2

Assay [7] has as its system MX1. Kind of assay: Cytotoxicity against folate receptor over-expressing human MX1 cells incubated for 24 hrs followed by 6 equiv GSH addition and further incubated for another 48 by MTT assay. To be noted: MX1, 24 h. The assay is classed as functional, cell-based. In short, it runs like this:
(§3)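 Cells were exposed to the conjugate for 24 h, then reduced glutathione (GSH, 6 equiv.) was added and incubation continued 48 h, 72 h in total. Compound range 0.5–5,000 nM in RPMI-1640 medium, which contains folic acid. Read-out by MTT at 570 nm. IC50 from four-parameter logistic curve.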

Another assay deals with WI-38. Kind of assay: Selectivity index, ratio of IC50 for folate receptor deficient human WI38 cells to IC50 for folate receptor over-expressing mouse ID8 cells.
Assay [8] concerns L1210. Description: Selectivity index, ratio of IC50 for folate receptor deficient human WI38 cells to IC50 for folate receptor over-expressing mouse L1210 cells.
Assay [9] deals with MX1. Description: Cytotoxicity against folate receptor over-expressing human MX1 cells after 72 hrs by MTT assay. The format is functional, cell-based. As to conditions: MX1, 72 h. In short, it runs like this:
as §1

Assay [10] concerns L1210. Description: Cytotoxicity against folate receptor over-expressing mouse L1210 cells incubated for 24 hrs followed by 6 equiv GSH addition and further incubated for another 48 by MTT assay. The format is functional, cell-based. To be noted: L1210, 24 h. In short, it runs like this:
as §3

As for `CC(=O)O[C@@]12CO[C@@H]1C[C@H](O)[C@@]1(C)C(=O)[C@H](OC(=O)C3CC3)C3=C(C)[C@@H](OC(=O)[C@H](OC(=O)Cc4ccccc4SSC(C)CCC(=O)NCCCOCCOCCOCCCNC(=O)c4ccc(CC5CCCCCc6c5nnn6CCOCCOCCOCCNC(=O)CC[C@@H](NC(=O)CC[C@@H](NC(=O)c5ccc(NCc6cnc7nc(N)nc(O)c7n6)cc5)C(=O)O)C(=O)N[C@H](CCCNC(=N)N)C(=O)O)cc4)[C@H](C=C(C)C)NC(=O)OC(C)(C)C)C[C@@](O)([C@@H](OC(=O)c4ccccc4)[C@H]21)C3(C)C` (some centres undefined), the “Ratio IC50” value in the assay on MX1 [1], in the assay with WI-38 and with L1210 [8] was above 1000 throughout. The IC50 is 3.51 nM in the assay on L1210 [2]; 2.52 nM in assay [3]; 2.08 nM in the assay with MX1 [4]; above 5000 nM in assay [5]; 3.35 nM with L1210 [6]; 3.42 nM in the assay on MX1 [7]. Also, the IC50 with MX1 [9] came to 3.43 nM; in the assay with L1210 [10], 3.87 nM.
In the case of `CC(=O)O[C@@]12CO[C@@H]1C[C@H](O)[C@@]1(C)C(=O)[C@H](OC(=O)C3CC3)C3=C(C)[C@@H](OC(=O)[C@H](O)[C@H](C=C(C)C)NC(=O)OC(C)(C)C)C[C@@](O)([C@@H](OC(=O)c4ccccc4)[C@H]21)C3(C)C`, the IC50 with L1210 [2] was 2.66 nM; in assay [3] it was 2.82 nM; in assay [5], 4.89 nM; in the assay on MX1 [9], 1.89 nM.
On to `CC(=O)O[C@H]1C(=O)[C@@]2(C)[C@H]([C@H](OC(=O)c3ccccc3)[C@]3(O)C[C@H](OC(=O)[C@H](O)[C@@H](NC(=O)c4ccccc4)c4ccccc4)C(C)=C1C3(C)C)[C@]1(OC(C)=O)CO[C@@H]1C[C@@H]2O` [PACLITAXEL], for which the IC50 was 27.6 nM in the assay on L1210 [2], 13.8 nM in assay [3], 55.7 nM in assay [5] and 5.59 nM in the assay on MX1 [9].
